Source: ChEMBL document CHEMBL3808334, “Synthesis and in vitro evaluation of novel triazine analogues as anticancer agents and their interaction studies with bovine serum albumin” (Eur J Med Chem, 2016)

Assays:
Type in all cases: functional
[1] = tested on: MDA-MB-435; experiment: Growth inhibition of human MDA-MB-435 cells assessed as cell growth at 10^-5 M incubated for 48 hrs by sulforhodamine B assay; details: MDA-MB-435, 48 h, read-out: Activity
[2] = tested on: SR; experiment: Growth inhibition of human SR cells incubated for 48 hrs by sulforhodamine B assay
Summary of the method: (§1)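 Cells were plated at 5,000–40,000 per well according to doubling time and preincubated 24 h at 37 °C in 5% CO2; time-zero plates were then TCA-fixed. Five concentrations (10-fold or ½-log dilutions, DMSO stock) were incubated 48 h. Cells were TCA-fixed, stained with 0.4% SRB and read at 515 nm. GI50 was taken where [(Ti−Tz)/(C−Tz)]×100 = 50.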

[3] = Growth inhibition of human SF539 cells incubated for 48 hrs by sulforhodamine B assay; details: SF-539, 48 h; summary of the method: as §1
[4] = tested on: SK-MEL-2; experiment: Growth inhibition of human SK-MEL-2 cells assessed as cell growth at 10^-5 M incubated for 48 hrs by sulforhodamine B assay; details: SK-MEL-2, 48 h, read-out: Activity
[5] = tested on: ACHN; experiment: Growth inhibition of human ACHN cells incubated for 48 hrs by sulforhodamine B assay
Summary of the method: (§2)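 Five-dose assay: five concentrations from 10-fold or ½-log serial dilutions. Cells are plated at 5,000–40,000 per well according to doubling time, grown 24 h, then exposed 48 h at 37 °C, 5% CO₂. Fixed with cold 50% TCA (final addition) for 60 min at 4 °C and stained with 0.4% SRB in 1% acetic acid. Bound dye is solubilized in 10 mM Tris base and read at 515 nm. GI₅₀ is where [(Ti−Tz)/(C−Tz)]×100 = 50, with a time-zero plate as Tz.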

[6] = Growth inhibition of human HL-60(TB) cells assessed as cell growth at 10^-6 M incubated for 48 hrs by sulforhodamine B assay; details: HL-60, 48 h, read-out: Activity
Summary of the method: (§3)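 Cells plated at 5,000–40,000/well according to doubling time and preincubated 24 h at 37 °C, 5% CO₂, with time-zero plates TCA-fixed. Drugs were kept as DMSO concentrates at 400× the top concentration and diluted in medium with 50 µg/ml gentamicin. Five 10-fold or ½-log dilutions were run for 48 h, followed by SRB staining and A515. Percent growth = (Ti−Tz)/(C−Tz)×100, or (Ti−Tz)/Tz×100 when Ti<Tz.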

[7] = Growth inhibition of human HCT116 cells incubated for 48 hrs by sulforhodamine B assay; details: HCT-116, 48 h
Summary of the method: (§4)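 Cells seeded at 5,000–40,000/well according to doubling time and preincubated 24 h at 37 °C, 5% CO2. Time-zero plates were TCA-fixed. DMSO concentrate was diluted in medium with 50 µg/ml gentamicin to give five concentrations (10-fold or ½ log steps), then exposed 48 h. Cells were TCA-fixed, stained with 0.4% SRB and read at 515 nm. Percent growth was taken against time-zero and control; GI50, TGI and LC50 derived.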

[8] = Growth inhibition of human Caki1 cells assessed as cell growth at 10^-4 M incubated for 48 hrs by sulforhodamine B assay; details: CAKI-1, 48 h, read-out: Activity; summary of the method: as §4
[9] = Growth inhibition of human SNB19 cells assessed as cell growth at 10 uM incubated for 48 hrs by sulforhodamine B assay; details: SNB-19, 48 h, read-out: Activity
[10] = Growth inhibition of human OVCAR4 cells assessed as cell growth at 10^-4 M incubated for 48 hrs by sulforhodamine B assay; details: OVCAR-4, 48 h, read-out: Activity
[11] = Growth inhibition of human UO31 cells assessed as cell growth at 10^-7 M incubated for 48 hrs by sulforhodamine B assay; details: UO-31, 48 h, read-out: Activity
[12] = tested on: K562; experiment: Growth inhibition of human K562 cells assessed as cell growth at 10^-5 M incubated for 48 hrs by sulforhodamine B assay; details: K562, 48 h, read-out: Activity
[13] = Growth inhibition of human HCT15 cells assessed as cell growth at 10^-8 M incubated for 48 hrs by sulforhodamine B assay; details: HCT-15, 48 h, read-out: Activity; summary of the method: as §4
[14] = tested on: A498; experiment: Growth inhibition of human A498 cells assessed as cell growth at 10^-4 M incubated for 48 hrs by sulforhodamine B assay; details: A498, 48 h, read-out: Activity; summary of the method: as §2
[15] = Growth inhibition of human COLO205 cells assessed as cell growth at 10^-6 M incubated for 48 hrs by sulforhodamine B assay; details: COLO 205, 48 h, read-out: Activity; summary of the method: as §4
[16] = Growth inhibition of human HL-60(TB) cells assessed as cell growth at 10^-8 M incubated for 48 hrs by sulforhodamine B assay; details: HL-60, 48 h, read-out: Activity; summary of the method: as §3
[17] = tested on: MDA-MB-435; experiment: Growth inhibition of human MDA-MB-435 cells assessed as cell growth at 10^-4 M incubated for 48 hrs by sulforhodamine B assay; details: MDA-MB-435, 48 h, read-out: Activity
[18] = tested on: SR; experiment: Growth inhibition of human SR cells assessed as cell growth at 10^-5 M incubated for 48 hrs by sulforhodamine B assay; details: read-out: Activity
[19] = tested on: 786-0; experiment: Growth inhibition of human 786-0 cells assessed as cell growth at 10 uM incubated for 48 hrs by sulforhodamine B assay; details: 786-0, 48 h, read-out: Activity
Summary of the method: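 One-dose screen at 10 µM final. Cells are plated at 5,000–40,000 per well according to doubling time and preincubated 24 h at 37 °C, 5% CO₂. Compound (DMSO stock diluted in medium with 50 µg/ml gentamicin) is then added for 48 h. Growth percent is read by sulforhodamine B staining, absorbance at 515 nm.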

[20] = Growth inhibition of human SW620 cells assessed as cell growth at 10^-7 M incubated for 48 hrs by sulforhodamine B assay; details: SW-620, 48 h, read-out: Activity
[21] = tested on: SK-MEL-2; experiment: Growth inhibition of human SK-MEL-2 cells assessed as cell growth at 10 uM incubated for 48 hrs by sulforhodamine B assay; details: SK-MEL-2, 48 h, read-out: Activity
[22] = Growth inhibition of human UACC62 cells assessed as cell growth at 10^-5 M incubated for 48 hrs by sulforhodamine B assay; details: UACC-62, 48 h, read-out: Activity
[23] = tested on: KM12; experiment: Growth inhibition of human KM12 cells assessed as cell growth at 10 uM incubated for 48 hrs by sulforhodamine B assay; details: KM12, 48 h, read-out: Activity
[24] = Growth inhibition of human HOP62 cells assessed as cell growth at 10^-6 M incubated for 48 hrs by sulforhodamine B assay; details: HOP-62, 48 h, read-out: Activity
[25] = read-out: LC50 (the source's name)
[26] = read-out: pLC50 (the source's name) (converted)

With `Clc1ccc(-c2nc(Nc3ccc(-c4nc5ccccc5[nH]4)cc3)nc(N3CCOCC3)n2)cc1` the growth at 10 µM [1] was -98%, the GI50 ([2]; read-out: GI50) was 0.031 µM and the CC50 [2, 25] was greater than 100 µM. The GI50 ([2]; read-out: pGI50 (converted)) was 0.0309 µM, the CC50 [2, 26] was greater than 100 µM and the GI50 ([3]; read-out: GI50) was 0.52 µM. It also gave a TGI ([3]; read-out: TGI) of 1.83 µM, a GI50 ([3]; read-out: pGI50 (converted)) of 0.525 µM and a TGI ([3]; read-out: pTGI (converted)) of 1.82 µM. For the same compound, the growth at 10 µM [4] was -87%, the GI50 ([5]; read-out: GI50) was 1.05 µM and the TGI ([5]; read-out: TGI) was 2.38 µM. For the same compound, the GI50 ([5]; read-out: pGI50 (converted)) was 1.05 µM, the TGI ([5]; read-out: pTGI (converted)) was 2.4 µM and the growth at 1 µM [6] was -29%. It also gave a GI50 ([7]; read-out: GI50) of 0.177 µM, a TGI ([7]; read-out: TGI) of 0.346 µM and a GI50 ([7]; read-out: pGI50 (converted)) of 0.178 µM. For the same compound, the TGI ([7]; read-out: pTGI (converted)) was 0.347 µM, the growth at 100 µM [8] was -68% and the growth at 10 µM [9] was -81.2%. For the same compound, the growth at 100 µM [10] was -51%, the growth at 0.1 µM [11] was 92% and the growth at 10 µM [12] was -70%. It also gave a growth at 0.01 µM [13] of 96%, a growth at 100 µM [14] of -48% and a growth at 1 µM [15] of 2%. For the same compound, the growth at 0.01 µM [16] was 97%, the growth at 100 µM [17] was -49% and the growth at 10 µM [18] was -21%. The growth at 10 µM [19] was -94.5%, the growth at 0.1 µM [20] was 95% and the growth at 10 µM [21] was -71.3%. The growth at 10 µM [22] was -77%, the growth at 10 µM [23] was -91.3% and the growth at 1 µM [24] was 72%.
For `c1ccc2[nH]c(-c3ccc(Nc4nc(N5CCCCC5)nc(N5CCOCC5)n4)cc3)nc2c1`, the growth at 10 µM [1] was -48%, the GI50 ([2]; read-out: GI50) was 0.731 µM and the CC50 [2, 25] was greater than 100 µM. The TGI ([2]; read-out: TGI) was 5.73 µM, the GI50 ([2]; read-out: pGI50 (converted)) was 0.724 µM and the CC50 [2, 26] was greater than 100 µM. The TGI ([2]; read-out: pTGI (converted)) was 5.75 µM, the GI50 ([3]; read-out: GI50) was 2.14 µM and the CC50 [3, 25] was 28.5 µM. The TGI ([3]; read-out: TGI) was 5.75 µM, the GI50 ([3]; read-out: pGI50 (converted)) was 2.14 µM and the CC50 [3, 26] was 28.2 µM. The TGI ([3]; read-out: pTGI (converted)) was 5.75 µM, the growth at 10 µM [4] was -38% and the GI50 ([5]; read-out: GI50) was 3.14 µM. It also gave a CC50 [5, 25] greater than 100 µM, a TGI ([5]; read-out: TGI) greater than 100 µM and a GI50 ([5]; read-out: pGI50 (converted)) of 3.16 µM. It also gave a CC50 [5, 26] greater than 100 µM, a TGI ([5]; read-out: pTGI (converted)) greater than 100 µM and a growth at 1 µM [6] of 100%. For the same compound, the GI50 ([7]; read-out: GI50) was 1.91 µM, the CC50 [7, 25] was 7.88 µM and the TGI ([7]; read-out: TGI) was 3.87 µM. For the same compound, the GI50 ([7]; read-out: pGI50 (converted)) was 1.91 µM, the CC50 [7, 26] was 7.94 µM and the TGI ([7]; read-out: pTGI (converted)) was 3.89 µM. It also gave a growth at 100 µM [8] of -32%, a growth at 10 µM [9] of 10.4% and a growth at 100 µM [10] of -32%. The growth at 0.1 µM [11] was 86%, the growth at 10 µM [12] was -21% and the growth at 0.01 µM [13] was 95%. The growth at 100 µM [14] was -90%, the growth at 1 µM [15] was 92% and the growth at 0.01 µM [16] was 98%. For the same compound, the growth at 100 µM [17] was -29%, the growth at 10 µM [18] was -14% and the growth at 10 µM [19] was -57.3%. For the same compound, the growth at 0.1 µM [20] was 92%, the growth at 10 µM [21] was -20.6% and the growth at 10 µM [22] was -53%. It also gave a growth at 10 µM [23] of 14.3% and a growth at 1 µM [24] of 90%.
